Peptide text beside a SMILES is read from it. * marks the point of attachment. Cbz = O=C(OCc1ccccc1)*

Test [1] has as its system xenograft leukemia models. The settings on record: cited from earlier work.
For test [2], the system named is MV4;11 cells. Put plainly: Drug synergy test, MS41 with doxorubicin. It counts as cell-based, human. The settings on record: MV4;11, cotreatment, 6 days. In outline:
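MV4;11 cells were given DMSO, test compound, doxorubicin, or the combination at graded concentrations for 6 days. Viability was read by CellTiter-Glo luminescence.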

Test [3] addresses T1, ENL (Homo sapiens, UniProt Q03111).
T1 sequence (Q03111 1-559): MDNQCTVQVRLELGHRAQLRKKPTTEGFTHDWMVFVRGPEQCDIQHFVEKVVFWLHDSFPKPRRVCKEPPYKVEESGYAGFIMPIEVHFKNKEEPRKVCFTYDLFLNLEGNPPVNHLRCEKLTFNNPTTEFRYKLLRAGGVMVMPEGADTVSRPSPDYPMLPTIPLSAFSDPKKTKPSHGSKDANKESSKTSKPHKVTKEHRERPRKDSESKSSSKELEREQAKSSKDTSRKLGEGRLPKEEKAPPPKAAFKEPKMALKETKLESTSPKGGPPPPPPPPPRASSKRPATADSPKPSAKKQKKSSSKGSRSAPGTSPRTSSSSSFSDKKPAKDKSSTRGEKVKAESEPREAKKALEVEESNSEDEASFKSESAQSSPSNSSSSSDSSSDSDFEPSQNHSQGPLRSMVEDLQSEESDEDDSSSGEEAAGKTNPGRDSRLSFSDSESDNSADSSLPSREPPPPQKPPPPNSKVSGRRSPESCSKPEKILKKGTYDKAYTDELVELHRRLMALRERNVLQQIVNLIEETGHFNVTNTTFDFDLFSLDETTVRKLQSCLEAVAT
It counts as cell-based. The settings on record: MV4;11 cells pretreated 1 hour, then 100 nM MS41 for 2 hours. In outline:
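MV4;11 cells were pretreated 1 h with graded concentrations of a YEATS-domain ligand, a VHL ligand, proteasome inhibitor MG132, or neddylation inhibitor MLN4924, then given 100 nM test compound for 2 h. Separately, control-sgRNA or VHL-sgRNA MV4;11 cells got graded test compound for 24 h. ENL and VHL were read by immunoblot.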

The subject of test [4] is MV4;11 cells. Put plainly: RNA-seq analysis in MV4. It counts as cell-based, human. Particulars: MV4;11, 6 and 24 hours.
The subject of test [5] is MV4;11 cells. Put plainly: Cell viability assay. It counts as cell-based, human. Particulars: MV4;11, 6 days.
Test [6] addresses T2, ENL YEATS domain (Homo sapiens, UniProt Q03111).
T2 sequence (Q03111 1-145): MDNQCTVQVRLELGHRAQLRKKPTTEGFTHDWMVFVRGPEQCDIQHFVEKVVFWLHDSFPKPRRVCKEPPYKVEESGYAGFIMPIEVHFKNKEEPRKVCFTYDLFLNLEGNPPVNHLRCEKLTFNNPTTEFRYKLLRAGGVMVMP
Put plainly: AlphaScreen assay, ENL YEATS-H3K9ac interaction. The test is classed as binding.

In test [7] the target is T1, ENL. Description: Endogenous ENL degradation by immunoblotting in human leukemia cell lines. The test is classed as cell-based. The settings on record: MV4;11 cells; 1 nM to 10 μM, 6 and 24 hours. The method, boiled down:
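MV4;11 and Jurkat cells were treated with DMSO or graded test-compound concentrations for 6 or 24 h. Cells were lysed in Tris/250 mM NaCl/0.5% Triton X-100/glycerol buffer with DTT and protease inhibitors. Bradford-equalised lysates were immunoblotted for ENL, with β-actin as loading control.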
Background: Immunoblotting shows a protein as a band on a membrane.

The test system of test [8] is MV4;11 cells. Put plainly: MS-based global quantitative. It counts as cell-based, human. Particulars: MV4;11, 100 nM, 2 or 6 hours; cutoff P value <0.05 and fold change >1.5. The method, boiled down: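 MV4;11 cells (10^6 per sample, three biological replicates) were exposed to 100 nM test compound or DMSO for 2 or 6 h. Pellets were solubilised in 8 M urea/50 mM Tris pH 8.0, reduced with 5 mM DTT and alkylated with 15 mM iodoacetamide. After fourfold dilution, samples were digested with trypsin (1:100, overnight, RT), desalted on C18 and analysed by nanoLC-MS. Proteins with ≥2 razor+unique peptides were compared by two-sample t test.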

In test [9] the test system is MV4;11 cells. Put plainly: Cell cycle and apoptosis assay. The test is classed as cell-based, human. The settings on record: MV4;11, 100 nM. In outline: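 Cells were harvested at set time points. For cell cycle, cells in HBSS/2% FBS were fixed with dropwise ice-cold 70% ethanol and stained with DAPI. For apoptosis, cells were PBS-washed at 1×10^6 cells/ml in binding buffer, stained with FITC-annexin V plus propidium iodide for 15 min at RT, and run on flow cytometry within 1 h.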

Test [10] concerns RS4;11 cells. Put plainly: Cell viability assay. The test is classed as cell-based, human. The settings on record: RS4;11, 6 days.
The test system of test [11] is SEMK2 cells. Put plainly: Cell viability assay. The test is classed as cell-based, human. Particulars: SEMK2, 6 days.
The test system of test [12] is MV4;11 cells. Description: RT-qPCR of ENL target genes and ENL in MV4. Particulars: MV4;11, 24 hours. The test is classed as cell-based, human. In general terms: Real-time PCR tracks product formation cycle by cycle.
In test [13] the test system is KASUMI1 cells. Put plainly: Colony formation assay. Particulars: KASUMI1, 100 nM, 10 days. It counts as cell-based, human.
Test [14] concerns HEK293 cells. Put plainly: RT-qPCR of HOXA11 and HOXA13 in HEK293 cells expressing ENL mutants. The test is classed as cell-based, human. The settings on record: HEK293 stable cells, 100 nM, 72 hours. The method, boiled down:
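HEK293 stable lines expressing ENL mutants were treated with DMSO, 100 nM test compound or 100 nM controls for 72 h. HOXA11 and HOXA13 mRNA was measured by RT-qPCR in three independent experiments, reported as mean ± SEM with Student's t test.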

For test [15] the following is noted: cited from earlier work.
For test [16], the system named is ENL. Particulars: cited from earlier work.
The subject of test [17] is IKZF1. Particulars: cited from earlier work.

Take `C[C@H]1CCCN1Cc1cc2cnc(NC(=O)c3ccc4c(cnn4C)c3)cc2[nH]1` [TDI-11055]: the in vivo efficacy result in test [1] is on record as “in vivo efficacy in xenograft leukemia models”.

Take `COc1cccc2c1C(=O)c1c(O)c3c(c(O)c1C2=O)C[C@@](O)(C(=O)CO)C[C@@H]3O[C@H]1C[C@H](N)[C@H](O)[C@H](C)O1` [doxorubicin]: the “interaction of MS41 and doxorubicin (Bliss independence model)” value in test [2] was “strong synergistic effect”.

Consider `CC(C)C[C@@H](C=O)NC(=O)[C@H](CC(C)C)NC(=O)[C@H](CC(C)C)NC(=O)OCc1ccccc1` [MG132] (Cbz-Leu-Leu-Leu-aldehyde), for which the “effect of pretreatment on MS41-mediated ENL degradation” value (shortened to “effect of pretreatment”) in test [3] was “effectively blocked”.

As for `NS(=O)(=O)OC[C@@H]1C[C@@H](n2ccc3c(N[C@H]4CCc5ccccc54)ncnc32)C[C@@H]1O` [MLN4924], the “effect of pretreatment” value in test [3] was “effectively blocked”.

Turning to `Cc1ncsc1-c1ccc([C@H](C)NC(=O)[C@H]2C[C@H](O)CN2C(=O)[C@@H](NC(=O)CCCCCCCCCNC(=O)c2ccc3c(c2)[C@H](NC(=O)c2cc(-c4ccc(C(=O)N(C)C)c(O)c4)on2)CC3)C(C)(C)C)cc1` [MS41N], in test [4], the “changes in gene expression (RNA-seq)” value is “did not induce substantial changes in gene expression”. In addition, the cell growth suppression result in test [5], in [10] and in [11] was “did not suppress cell growth” throughout. Further, in [6], the IC50 came out at 117 nM. The “endogenous ENL protein degradation (immunoblot)” value in test [7] was “did not induce ENL degradation, even at 10 μM”. Also, the “proteome-wide selectivity (change in protein abundance)” value in test [8] is given as “did not substantially alter the abundance of any proteins”. The apoptosis result in [9] is recorded as “had no such effects”. In addition, in test [9], the cell cycle profile result is reported as “had no such effects”. Further, the “mRNA levels of ENL (RT-qPCR)” value in test [12] was “did not affect mRNA levels of ENL”. The “clonogenic potential (colony formation)” value in test [13] is reported as “but not MS41N or PFI-6”. The “HOXA11 and HOXA13 gene expression induced by ENL mutants” value in test [14] is “had no or only minor effects on HOXA11 and HOXA13 gene expression”.

Consider `Cc1ncsc1-c1ccc(CNC(=O)[C@@H]2C[C@@H](O)CN2C(=O)[C@@H](NC(=O)CCOCCNC(=O)c2ccc3c(c2)[C@H](NC(=O)c2cc(-c4ccc(C(=O)N(C)C)c(O)c4)on2)CC3)C(C)(C)C)cc1` [compound 1], for which, in test [15], the antitumor activity entry was “exhibiting antitumor activity”.

In the case of `Cc1ncsc1-c1ccc(CNC(=O)[C@@H]2C[C@@H](O)CN2C(=O)[C@@H](NC(=O)C2(C#N)CC2)C(C)(C)C)cc1` [VH298], the “effect of pretreatment” value in test [3] was “hindered MS41-mediated ENL degradation”.

Turning to `O=C(COc1cccc2c1C(=O)N(C1CCC(=O)NC1=O)C2=O)NCCOCCOCCNS(=O)(=O)Nc1cccc(-c2cn3cc(C(=O)NC4CCC4)ccc3n2)c1` (centres unmarked) [SR-1114], in test [16], the ENL depletion result was “able to induce ENL depletion”. The “IKZF1 degradation (off-target)” value in test [17] was “concurrent degradation of IKZF1”.

By IC50 is commonly meant the midpoint of a concentration-inhibition curve. Lower therefore signals greater potency in that assay.

These data come from publication PMC11352836 (Science Advances, 2024).
